{
  "source": "paper PMC4238785",
  "about": "(British Journal of Clinical Pharmacology, 2014)",
  "key": {"[1]": {"type": "in vivo, human", "settings": "for Tmax / Vd/F: male, human, plasma, po", "in_short": "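Healthy subjects received a single oral 20 mg test-compound dose with 240 ml water after an overnight fast, continued to 4 h. Period 2, after a 5−7 day washout: CYP3A4 inhibitor 400 mg orally once daily for 7 days, co-dosed on day 5. Plasma was sampled predose–72 h, acidified (citrate, pH 1.5) and run by chiral LC-MS. Ratios: ANOVA (log values, period and subject effects), least-square geometric means, 90% CI.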"}, "[2]": {"settings": "cited from earlier work"}, "[3]": {"system": "OATP1B1", "settings": "in vitro studies, no reference given; cited from earlier work"}, "[4]": {"system": "CYP3A4", "settings": "[14C]-apremilast, in vitro; cited from earlier work"}, "[5]": {"system": "OATP1B3", "settings": "in vitro studies, no reference given; cited from earlier work"}, "[6]": {"system": "MDR1", "settings": "in vitro studies, no reference given; cited from earlier work"}, "[7]": {"settings": "acidic conditions; no reference given; cited from earlier work"}, "[8]": {"type": "in vivo, human", "in_short": "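Healthy subjects fasted overnight and received a single oral 30 mg test-compound dose in each of three periods. After a 4-day washout, it was followed 5 min later by 600 mg i.v. inducer over 30 min. Then 600 mg oral inducer daily on days 7–21, co-dosed on day 20. Plasma (predose–48 h) was citric-acid stabilised, extracted with MTBE and run by achiral LC-MS. Ratios: ANOVA of log values, geometric-mean 90% CI.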"}, "[9]": {"system": "CYP2A6", "settings": "[14C]-apremilast, in vitro; cited from earlier work"}, "[10]": {"system": "CYP1A2", "settings": "[14C]-apremilast, in vitro; cited from earlier work"}, "[11]": {"settings": "midazolam with rifampicin; cited from earlier work"}, "[12]": {"settings": "apremilast 20 mg with ketoconazole 400 mg once daily vs alone"}, "[13]": {"settings": "apremilast given with ketoconazole vs alone"}, "[14]": {"settings": "with ketoconazole vs apremilast 20 mg alone, least-square geometric means"}, "[15]": {"settings": "multiple oral doses of rifampicin vs apremilast alone"}, "[16]": {"settings": "with i.v. rifampicin vs apremilast 30 mg alone, least-square geometric means"}},
  "note": "Read-outs that look alike come from different tables or passages of the source.",
  "data": [
    {"smiles": "CCOc1cc(C(CS(C)(=O)=O)N2C(=O)c3cccc(N)c3C2=O)ccc1OC", "note": "(stereo not drawn) [CC-10055]", "values": [
      {"measurement": "concentrations in urine", "setting": "[1]; KETO study", "value": "no detectable concentrations"},
      {"measurement": "overall metabolite to parent ratios in plasma", "setting": "[1]; KETO study", "value": "≤ 5", "unit": "%"}
    ]},
    {"smiles": "CCOc1cc([C@@H](CS(C)(=O)=O)N2C(=O)c3cccc(NC(C)=O)c3C2=O)ccc1OC", "note": "[apremilast]", "values": [
      {"measurement": "fraction of apremilast excreted unchanged in the urine", "setting": "[1]; KETO study, overall", "value": "< 5", "unit": "%"},
      {"measurement": "CL/F", "setting": "[1]; apremilast 20 mg single oral dose alone, n = 18, arithmetic mean (SD)", "value": "10.2 (3.5) l h^−1"},
      {"measurement": "increase of AUC(0,∞) by ketoconazole", "setting": "[1]; [12]", "value": "≈ 36%"},
      {"measurement": "increase of Cmax by ketoconazole", "setting": "[1]; [12]", "value": 5, "unit": "%"},
      {"measurement": "change in renal clearance", "setting": "[1]; [13]", "value": "no meaningful change"},
      {"measurement": "increase in the percentage of urinary excretion", "setting": "[1]; [13]", "value": "approximately 36%"},
      {"measurement": "Tmax", "setting": "[1]", "value": 4, "unit": "h"},
      {"measurement": "Vd/F", "setting": "[1]", "value": 84, "unit": "L"},
      {"measurement": "Tmax", "setting": "[1]; 20 mg", "value": 2.5, "unit": "h"},
      {"measurement": "Vd/F", "setting": "[1]; 20 mg", "value": 111, "unit": "L"},
      {"measurement": "AUC(0,∞) Ratio (90% CI)", "setting": "[1]; [14]", "value": "136.4 (126.2, 147.5) %"},
      {"measurement": "CL/F Ratio (90% CI)", "setting": "[1]; [14]", "value": "73.3 (67.8, 79.2) %"},
      {"measurement": "Cmax Ratio (90% CI)", "setting": "[1]; [14]", "value": "104.9 (92.2, 119.3) %"},
      {"measurement": "Vz/F Ratio (90% CI)", "setting": "[1]; [14]", "value": "77.5 (69.8, 86.1) %"},
      {"measurement": "t1/2 Ratio (90% CI)", "setting": "[1]; [14]", "value": "106.5 (100.3, 112.7) %"},
      {"measurement": "dose excreted unchanged in urine", "setting": "[2]", "value": 3, "unit": "%"},
      {"measurement": "transporter substrate", "setting": "[3]", "value": "not a substrate"},
      {"measurement": "rate of metabolism by CYP isoform", "setting": "[4]", "value": "high rate"},
      {"measurement": "transporter substrate", "setting": "[5]", "value": "not a substrate"},
      {"measurement": "transporter substrate", "setting": "[6]", "value": "is a MDR1 substrate"},
      {"measurement": "stability", "setting": "[7]", "value": "stable"},
      {"measurement": "increase in Cmax", "setting": "[8]; after i.v. rifampicin vs apremilast alone", "value": 13, "unit": "%"},
      {"measurement": "CL/F", "setting": "[8]; apremilast 30 mg single oral dose alone, n = 21, arithmetic mean (SD)", "value": "10.0 (3.02) l h^−1"},
      {"measurement": "Tmax", "setting": "[8]; apremilast 30 mg single oral dose alone, n = 21, median (range)", "value": "2.0 (0.5–5.0) h"},
      {"measurement": "Tmax", "setting": "[8]; both, human, plasma, oral", "value": 1.25, "unit": "h"},
      {"measurement": "Vd/F", "setting": "[8]; both, human, plasma, oral", "value": 115, "unit": "L"},
      {"measurement": "Tmax", "setting": "[8]; both, human, plasma, po", "value": 1, "unit": "h"},
      {"measurement": "Vd/F", "setting": "[8]; both, human, plasma, po", "value": 342, "unit": "L"},
      {"measurement": "half-life", "setting": "[8]; both, human, plasma, po", "value": 379, "unit": "min"},
      {"measurement": "Tmax", "setting": "[8]; both, human, plasma, po, 30 mg", "value": 2, "unit": "h"},
      {"measurement": "Vd/F", "setting": "[8]; both, human, plasma, po, 30 mg", "value": 119, "unit": "L"},
      {"measurement": "half-life", "setting": "[8]; both, human, plasma, po, 30 mg", "value": 492, "unit": "min"},
      {"measurement": "decrease of Cmax", "setting": "[8]; [15]", "value": "approximately 43%"},
      {"measurement": "decrease of mean AUC(0,∞)", "setting": "[8]; [15]", "value": "≈ 72%"},
      {"measurement": "increase of apremilast clearance", "setting": "[8]; [15]", "value": "≈ 3.6 fold"},
      {"measurement": "AUC(0,∞) Ratio (90% CI)", "setting": "[8]; [16]", "value": "95.71 (88.0, 104.1) %"},
      {"measurement": "Cmax Ratio (90% CI)", "setting": "[8]; [16]", "value": "113.1 (103.2, 123.9) %"},
      {"measurement": "rate of metabolism by CYP isoform", "setting": "[9]", "value": "lower rates of metabolism"},
      {"measurement": "rate of metabolism by CYP isoform", "setting": "[10]", "value": "lower rates of metabolism"}
    ]},
    {"smiles": "Cc1ncc2n1-c1ccc(Cl)cc1C(c1ccccc1F)=NC2", "note": "[midazolam]", "values": [
      {"measurement": "exposure relative to administration alone", "setting": "[11]", "value": 4, "unit": "%"}
    ]}
  ]
}
